Reference: ChEMBL document CHEMBL1136765, “1,3-dioxolane-based ligands as a novel class of alpha1-adrenoceptor antagonists” (J Med Chem, 2003)

Experiments:
[1] = target: T1, Alpha-1A adrenergic receptor (Homo sapiens, UniProt P35348); assay: Affinity constant towards human recombinant Alpha-1A adrenergic receptor using [3H]prazosin (from CHO cells) as radioligand by radioligand binding assay; format: cell-based
T1 sequence (P35348 whole entry): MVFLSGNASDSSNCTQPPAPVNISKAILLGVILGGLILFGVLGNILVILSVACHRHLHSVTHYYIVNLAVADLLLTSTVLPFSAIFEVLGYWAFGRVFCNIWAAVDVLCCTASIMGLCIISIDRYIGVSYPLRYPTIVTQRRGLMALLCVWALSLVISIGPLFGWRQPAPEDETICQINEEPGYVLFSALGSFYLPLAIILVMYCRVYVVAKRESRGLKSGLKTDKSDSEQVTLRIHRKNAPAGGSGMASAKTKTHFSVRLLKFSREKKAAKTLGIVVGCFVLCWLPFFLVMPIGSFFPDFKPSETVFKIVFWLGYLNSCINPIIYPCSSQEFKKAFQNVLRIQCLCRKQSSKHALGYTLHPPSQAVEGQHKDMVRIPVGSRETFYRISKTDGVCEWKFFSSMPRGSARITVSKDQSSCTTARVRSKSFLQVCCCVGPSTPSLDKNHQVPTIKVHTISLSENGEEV

[2] = target: T2, Alpha-1B adrenergic receptor (Homo sapiens, UniProt P35368); assay: Affinity constant towards human recombinant Alpha-1B adrenergic receptor using [3H]prazosin (from CHO cells) as radioligand by radioligand binding assay; format: cell-based
T2 sequence (P35368 whole entry): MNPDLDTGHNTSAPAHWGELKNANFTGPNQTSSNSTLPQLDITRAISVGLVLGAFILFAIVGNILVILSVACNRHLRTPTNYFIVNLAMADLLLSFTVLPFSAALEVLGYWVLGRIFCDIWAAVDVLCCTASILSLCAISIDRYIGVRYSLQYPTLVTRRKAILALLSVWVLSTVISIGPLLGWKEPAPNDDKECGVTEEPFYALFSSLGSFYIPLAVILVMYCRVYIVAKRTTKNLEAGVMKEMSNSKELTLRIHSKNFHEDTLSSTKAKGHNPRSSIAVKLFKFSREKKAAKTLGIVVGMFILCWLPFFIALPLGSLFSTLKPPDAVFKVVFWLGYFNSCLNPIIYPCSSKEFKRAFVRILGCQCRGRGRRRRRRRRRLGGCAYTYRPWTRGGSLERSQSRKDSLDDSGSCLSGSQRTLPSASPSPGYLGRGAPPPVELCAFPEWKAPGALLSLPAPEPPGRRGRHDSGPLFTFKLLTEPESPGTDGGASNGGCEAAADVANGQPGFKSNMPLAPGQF
In short: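 Membranes of CHO cells stably expressing each cloned human α1 subtype (30 µg protein) incubated with 0.1-0.4 nM [3H]prazosin in 50 mM Tris-HCl pH 7.4, 30 min at 25 °C, with competitor. Nonspecific binding with 10 µM phentolamine. Stopped by ice-cold buffer and filtration on PEI-pretreated filters. IC50 by curve fitting, Ki via Cheng-Prusoff. Mean of two to three experiments in triplicate.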

[3] = Selectivity given as ratio of pKb value against Alpha-1D receptor to pKb value against Alpha-1B receptor in rat; format: functional
[4] = target: Alpha adrenergic receptor 1A and 1B (Rattus norvegicus) (UniProt P15823+P43140); assay: Selectivity given as ratio of pKb value against alpha1A receptor to pKb value against alpha-1B receptor in rat; format: functional
[5] = target: Adrenergic receptors; alpha-1 A & B (Homo sapiens) (UniProt P35348+P35368); assay: Selectivity over alpha-1a/alpha-1b; format: protein assay
[6] = target: Alpha adrenergic receptor (1a and 1d) (Homo sapiens) (UniProt P35348+P25100); assay: Selectivity over human alpha-1d/alpha-1a receptor; format: protein assay
Chain of Alpha adrenergic receptor (1a and 1d) (Homo sapiens) (P25100 whole entry, looked up, one chain of several): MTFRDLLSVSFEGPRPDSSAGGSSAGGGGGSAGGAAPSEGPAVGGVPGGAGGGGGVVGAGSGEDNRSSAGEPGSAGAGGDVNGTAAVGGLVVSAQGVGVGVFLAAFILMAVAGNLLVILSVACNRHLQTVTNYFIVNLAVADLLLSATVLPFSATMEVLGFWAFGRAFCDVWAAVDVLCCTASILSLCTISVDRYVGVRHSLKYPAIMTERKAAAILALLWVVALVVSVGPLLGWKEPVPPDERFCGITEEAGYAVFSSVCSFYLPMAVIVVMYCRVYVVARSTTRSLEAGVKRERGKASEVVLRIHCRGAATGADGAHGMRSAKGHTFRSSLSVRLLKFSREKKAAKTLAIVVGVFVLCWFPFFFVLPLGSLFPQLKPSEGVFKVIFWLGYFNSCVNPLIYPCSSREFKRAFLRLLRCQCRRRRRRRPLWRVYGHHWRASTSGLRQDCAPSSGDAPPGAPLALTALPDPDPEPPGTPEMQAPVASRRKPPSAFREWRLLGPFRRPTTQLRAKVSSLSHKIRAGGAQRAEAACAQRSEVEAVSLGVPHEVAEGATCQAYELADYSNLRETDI

[7] = Selectivity over human alpha-1d/alpha-1b receptor
[8] = target: T3, Alpha-1B adrenergic receptor (Rattus norvegicus) (UniProt P15823); assay: Inhibition of (-)-phenylephrine-induced contraction of rat spleen (Alpha-1B adrenergic receptor ); format: functional, tissue-based
T3 sequence (whole entry): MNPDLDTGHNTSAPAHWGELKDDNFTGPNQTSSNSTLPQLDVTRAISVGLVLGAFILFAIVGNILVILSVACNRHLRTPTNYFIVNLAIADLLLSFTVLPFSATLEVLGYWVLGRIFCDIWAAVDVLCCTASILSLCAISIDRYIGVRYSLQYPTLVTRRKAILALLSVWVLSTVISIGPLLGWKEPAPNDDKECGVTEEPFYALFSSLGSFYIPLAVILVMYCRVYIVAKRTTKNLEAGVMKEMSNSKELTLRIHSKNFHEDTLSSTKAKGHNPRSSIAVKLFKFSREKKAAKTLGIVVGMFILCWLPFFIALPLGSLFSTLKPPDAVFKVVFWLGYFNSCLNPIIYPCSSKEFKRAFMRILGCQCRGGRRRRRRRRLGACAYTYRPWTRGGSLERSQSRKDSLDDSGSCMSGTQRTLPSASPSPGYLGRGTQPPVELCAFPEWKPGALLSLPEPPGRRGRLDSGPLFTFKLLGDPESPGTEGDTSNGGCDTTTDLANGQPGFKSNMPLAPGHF
In short: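 Rat spleen strips in buffer containing 4 µM propranolol to block β-adrenoceptors, 1 g resting tension, 2 h equilibration. Isometric cumulative phenylephrine curves at 30 min intervals; first discarded, second control.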

[9] = target: T4, Alpha-1A adrenergic receptor (Rattus norvegicus) (UniProt P43140); assay: Inhibition of (-)-noradrenaline-induced contraction of rat prostatic vas deferens (alpha1A receptor); format: functional
T4 sequence (whole entry): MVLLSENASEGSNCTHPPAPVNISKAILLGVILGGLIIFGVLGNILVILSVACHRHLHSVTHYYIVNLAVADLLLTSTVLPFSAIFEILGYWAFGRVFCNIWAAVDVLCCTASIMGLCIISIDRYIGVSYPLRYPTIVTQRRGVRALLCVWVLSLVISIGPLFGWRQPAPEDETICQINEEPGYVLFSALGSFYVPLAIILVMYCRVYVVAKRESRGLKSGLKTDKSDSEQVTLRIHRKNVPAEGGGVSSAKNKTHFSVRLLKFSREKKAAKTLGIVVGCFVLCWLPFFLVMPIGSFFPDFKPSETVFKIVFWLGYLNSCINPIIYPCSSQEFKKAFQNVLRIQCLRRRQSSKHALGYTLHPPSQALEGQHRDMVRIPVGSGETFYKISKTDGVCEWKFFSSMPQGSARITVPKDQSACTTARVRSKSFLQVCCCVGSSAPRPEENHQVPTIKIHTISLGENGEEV
In short: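 Rat prostatic vas deferens portion equilibrated 60 min, washed every 15 min, primed twice with 10 µM noradrenaline, re-equilibrated 60 min; control noradrenaline concentration-response curve, then antagonist 30 min before repeat curve.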

Row | Structure (SMILES) | Ki [1] | Ki [2] | Selectivity [3] | Selectivity [4] | Selectivity [5] | Selectivity [6] | Selectivity [7] | pKb [8] | pKb [9]
1 | COc1ccccc1OCCNCC1COC(c2ccccc2)(c2ccccc2)O1.O=C(O)C(=O)O (centres undefined) | 24.5 nM | 45.7 nM | 20 | 1 | 2 | 3 | 7 | – | –
2 | C[N+](C)(CCOc1ccccc1)CC1COC(c2ccccc2)(c2ccccc2)O1.O=C([O-])C(=O)O (centres undefined) | 33.9 nM | 20.4 nM | 4 | < 0.3 | 0.6 | < 0.03 | < 0.02 | 5.6 | < 5
3 | O=C(O)C(=O)O.c1ccc(OCCNCC2COC(c3ccccc3)(c3ccccc3)O2)cc1 (centres undefined) | 37.2 nM | 63.1 nM | 324 | 2 | 2 | 3 | 6 | 5.86 | 6.16
4 | CN(CCOc1ccccc1)CC1COC(c2ccccc2)(c2ccccc2)O1.O=C(O)C(=O)O (centres undefined) | 832 nM | 257 nM | 6 | 0.6 | 0.3 | < 0.9 | < 0.3 | 5.31 | 5.06
